Data published in ChEMBL document CHEMBL1765085, “Cytotoxic and apoptosis-inducing activities of triterpene acids from Poria cocos” (J Nat Prod, 2011).

Columns and labels:
Type in all cases: functional, cell-based
[1] = test system: SK-BR-3; assay: Cytotoxicity in human SK-BR-3 cells assessed as cell viability after 48 hrs by MTT assay; conditions: SK-BR-3, 48 h
Summary of the method: (§1)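 Growth conditions: RPMI 1640 for HL60, CRL1579, NIH:OVCAR-3, SK-BR-3, DU145 and PANC-1; D-MEM for A549; MEM for WI-38; all with 10% FBS and antibiotics, 37 °C, 5% CO2. Seeded at 3 × 10^3 cells/well (OVCAR-3 1 × 10^4), then treated 48 h with 10^-4 to 10^-6 M. MTT for 3 h, formazan dissolved in 0.04 M HCl/2-propanol, A570/630. IC50 (50% growth inhibition) from triplicates.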

[2] = Cytotoxicity in human CRL1579 cells assessed as cell viability after 48 hrs by MTT assay; summary of the method: as §1
[3] = test system: PANC-1; assay: Cytotoxicity in human PANC1 cells assessed as cell viability after 48 hrs by MTT assay; conditions: PANC-1, 48 h; summary of the method: as §1
[4] = test system: HL-60; assay: Cytotoxicity in human HL60 cells assessed as cell viability after 48 hrs by MTT assay; conditions: HL-60, 48 h; summary of the method: as §1
[5] = test system: OVCAR-3; assay: Cytotoxicity in human OVCAR3 cells assessed as cell viability after 48 hrs by MTT assay; conditions: OVCAR-3, 48 h; summary of the method: as §1
[6] = test system: A549; assay: Cytotoxicity in human A549 cells assessed as cell viability after 48 hrs by MTT assay; conditions: A549, 48 h; summary of the method: as §1
[7] = Cytotoxicity in human AZ-521 cells assessed as cell viability after 48 hrs by MTT assay; conditions: AZ-521, 48 h
[8] = test system: DU-145; assay: Cytotoxicity in human DU145 cells assessed as cell viability after 48 hrs by MTT assay; conditions: DU-145, 48 h; summary of the method: as §1

C=C(CC[C@@H](CO)[C@H]1[C@H](O)C[C@@]2(C)C3=CC[C@H]4C(C)(C)[C@H](O)CC[C@]4(C)C3=CC[C@]12C)C(C)(C)O
IC50 [1]: > 100 µM
IC50 [2]: 14 µM
IC50 [3]: > 100 µM
IC50 [4]: 2.5 µM
IC50 [5]: > 100 µM
IC50 [6]: > 100 µM
IC50 [7]: > 100 µM
IC50 [8]: > 100 µM

C=C(CC[C@@H](CO)[C@H]1CC[C@@]2(C)C3=CC[C@H]4C(C)(C)[C@@H](O)CC[C@]4(C)C3=CC[C@]12C)C(C)C
IC50 [1]: 11.7 µM
IC50 [2]: 2.8 µM
IC50 [3]: 22.6 µM
IC50 [4]: 6.7 µM
IC50 [5]: 6.4 µM
IC50 [6]: 4 µM
IC50 [7]: 12.5 µM
IC50 [8]: > 100 µM

C=C(CC[C@@H](C(=O)OC)[C@H]1CC[C@@]2(C)C3=CC[C@@H](C(=C)C)[C@](C)(CCC(=O)OC)C3=CC[C@]12C)C(C)C [DIMETHYL PORICOATE C]
IC50 [1]: 23.9 µM
IC50 [2]: 27.8 µM
IC50 [3]: > 100 µM
IC50 [4]: 2.4 µM
IC50 [5]: 23.6 µM
IC50 [6]: 83.8 µM
IC50 [7]: 19.8 µM
IC50 [8]: > 100 µM

C=C(CC[C@@H](C(=O)OC)[C@H]1CC[C@@]2(C)C3=CC[C@H]4C(C)(C)C(=O)CC[C@]4(C)C3=CC[C@]12C)C(C)C
IC50 [1]: 27.5 µM
IC50 [2]: 20.9 µM
IC50 [3]: > 100 µM
IC50 [4]: 23.5 µM
IC50 [5]: > 100 µM
IC50 [6]: 96.5 µM
IC50 [7]: 53.4 µM
IC50 [8]: > 100 µM

C=C(CC[C@@H](CO)[C@H]1[C@H](O)C[C@@]2(C)C3=C(CC[C@]12C)[C@@](C)(CCCO)[C@H](C(=C)C)CC3)C(C)C
IC50 [1]: 51.3 µM
IC50 [2]: 9.9 µM
IC50 [3]: > 100 µM
IC50 [4]: 2.9 µM
IC50 [5]: > 100 µM
IC50 [6]: 41.2 µM
IC50 [7]: > 100 µM
IC50 [8]: > 100 µM

C=C(CC[C@@H](C(=O)O)[C@H]1[C@H](O)C[C@@]2(C)C3=CC[C@@H](C(=C)C)[C@](C)(CCC(=O)O)C3=CC[C@]12C)C(C)C [PORICOIC ACID A]
IC50 [1]: > 100 µM
IC50 [3]: > 100 µM
IC50 [5]: > 100 µM
IC50 [6]: > 100 µM
IC50 [7]: > 100 µM
IC50 [8]: > 100 µM

C=C(CC[C@@H](CO)[C@H]1CC[C@@]2(C)C3=CC[C@@H](C(=C)C)[C@](C)(CCCO)C3=CC[C@]12C)C(C)C [PORICOTRIOL C]
IC50 [1]: 11 µM
IC50 [2]: 76.4 µM
IC50 [3]: 91.3 µM
IC50 [4]: 12.3 µM
IC50 [5]: 70.3 µM
IC50 [6]: 80 µM
IC50 [7]: 13.3 µM
IC50 [8]: 20.3 µM

C=C(CC[C@@H](C(=O)O)[C@H]1[C@H](O)C[C@@]2(C)C3=CC[C@H]4C(C)(C)[C@H](O)CC[C@]4(C)C3=CC[C@]12C)C(C)(C)O
IC50 [1]: 62.3 µM
IC50 [3]: 67.4 µM
IC50 [5]: 9.5 µM
IC50 [6]: 4 µM
IC50 [7]: 51.5 µM
IC50 [8]: > 100 µM

C=C(C)[C@@H]1CCC2=C(CC[C@]3(C)[C@@H]([C@@H](CCC=C(C)C)C(=O)OC)[C@H](O)C[C@@]23C)[C@@]1(C)CCC(=O)OC [DIMETHYL PORICOATE G]
IC50 [1]: 4.3 µM
IC50 [2]: 42.4 µM
IC50 [3]: > 100 µM
IC50 [4]: 8.8 µM
IC50 [5]: 26.3 µM
IC50 [6]: 66 µM
IC50 [7]: 34.5 µM
IC50 [8]: > 100 µM

C=C(CC[C@@H](C(=O)O)[C@H]1[C@H](O)C[C@@]2(C)C3=C(CC[C@]12C)[C@@](C)(CCC(=O)O)[C@H](C(=C)C)CC3)C(C)C [PORICOIC ACID H]
IC50 [1]: > 100 µM
IC50 [3]: > 100 µM
IC50 [5]: > 100 µM
IC50 [6]: > 100 µM
IC50 [7]: > 100 µM
IC50 [8]: > 100 µM

C=C(CC[C@@H](C(=O)OC)[C@H]1[C@H](O)C[C@@]2(C)C3=CC[C@@H](C(=C)C)[C@](C)(CCC(=O)OC)C3=CC[C@]12C)C(C)C [DIMETHYL PORICOATE A]
IC50 [1]: 32.2 µM
IC50 [2]: > 100 µM
IC50 [3]: > 100 µM
IC50 [4]: 18.2 µM
IC50 [5]: 91.8 µM
IC50 [6]: 79.6 µM
IC50 [7]: 32.1 µM
IC50 [8]: > 100 µM

C=C(CC[C@@H](C(=O)OC)[C@H]1[C@H](O)C[C@@]2(C)C3=CC[C@H]4C(C)(C)[C@H](O)CC[C@]4(C)C3=CC[C@]12C)C(C)(C)O
IC50 [1]: 27.5 µM
IC50 [2]: 76.5 µM
IC50 [3]: 71.3 µM
IC50 [4]: 6.9 µM
IC50 [5]: 67.5 µM
IC50 [6]: 41.4 µM
IC50 [7]: 14.4 µM
IC50 [8]: 28.9 µM

C=C(CCC(C(=O)O)[C@H]1CC[C@@]2(C)C3=CC[C@H]4C(C)(C)C(=O)CC[C@]4(C)C3=CC[C@]12C)C(C)C (stereo not given in full) [DEHYDROEBURICONIC ACID]
IC50 [1]: 12.2 µM
IC50 [2]: 89.7 µM
IC50 [3]: 5.5 µM
IC50 [4]: 29.2 µM
IC50 [5]: 37.7 µM
IC50 [6]: 10 µM
IC50 [7]: > 100 µM
IC50 [8]: > 100 µM

C=C(CC[C@@H](C(=O)OC)[C@H]1[C@H](O)C[C@@]2(C)C3=C(CC[C@]12C)[C@@](C)(CCC(=O)OC)[C@H](C(=C)C)CC3)C(C)C [DIMETHYL PORICOATE H]
IC50 [1]: 15.9 µM
IC50 [2]: 97.6 µM
IC50 [3]: 44.9 µM
IC50 [4]: 3.6 µM
IC50 [5]: 49.5 µM
IC50 [6]: 13.5 µM
IC50 [7]: 14.6 µM
IC50 [8]: 28.9 µM

O=c1[nH]cc(F)c(=O)[nH]1 [FLUOROURACIL]
IC50 [1]: > 100 µM
IC50 [2]: > 100 µM
IC50 [3]: 54.1 µM
IC50 [4]: 9.5 µM
IC50 [5]: > 100 µM
IC50 [7]: > 100 µM
IC50 [8]: > 100 µM

C=C(C)[C@@H]1CCC2=C(CC[C@]3(C)[C@@H]([C@@H](CCC=C(C)C)C(=O)O)[C@H](O)C[C@@]23C)[C@@]1(C)CCC(=O)O [PORICOIC ACID G]
IC50 [1]: > 100 µM
IC50 [3]: > 100 µM
IC50 [5]: > 100 µM
IC50 [6]: > 100 µM
IC50 [7]: > 100 µM
IC50 [8]: > 100 µM

C=C(CC[C@@H](C(=O)O)[C@H]1CC[C@@]2(C)C3=CC[C@@H](C(=C)C)[C@](C)(CCC(=O)O)C3=CC[C@]12C)C(C)C [PORICOIC ACID C]
IC50 [1]: 23.9 µM
IC50 [2]: > 100 µM
IC50 [3]: 68.9 µM
IC50 [4]: 25.9 µM
IC50 [5]: 53.1 µM
IC50 [6]: 27 µM
IC50 [7]: 45.9 µM
IC50 [8]: 14.5 µM

C=C(C)[C@@H]1CCC2=C(CC[C@]3(C)[C@@H]([C@H](CO)CCC=C(C)C)[C@H](O)C[C@@]23C)[C@@]1(C)CCCO [PORICOTRIOL G]
IC50 [1]: 13 µM
IC50 [2]: 11.6 µM
IC50 [3]: 17.9 µM
IC50 [4]: 7.5 µM
IC50 [5]: 43.5 µM
IC50 [6]: 11 µM
IC50 [7]: 13.4 µM
IC50 [8]: > 100 µM
